Test results from ChEMBL document CHEMBL5120742, “Multi-target weapons: diaryl-pyrazoline thiazolidinediones simultaneously targeting VEGFR-2 and HDAC cancer hallmarks” (RSC Med Chem, 2021).
pIC50: −log10 of the molar value.

Experiments:
[1] = molecular target: T1, Histone deacetylase 4 (Homo sapiens, UniProt P56524); assay: Inhibition of recombinant human N-terminal His6-SUMO-tagged C-terminal SII-tagged HDAC4 expressed in Escherichia coli (BL21) DE3 pLysS cells using BocLys(trifluoroacetyl)-AMC as substrate incubated for 30 mins by fluorescence assay
Outline: (§1)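 Catalytic-domain HDAC4 (His6-SUMO/SII-tagged) and full-length codon-optimized human HDAC8 were expressed in E. coli BL21 DE3 pLysS from pET14b. Both were assayed in a two-step fluorogenic format with Boc-Lys(trifluoroacetyl)-AMC, followed by trypsin development. Compounds were screened first at 50 µM for residual activity.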

[2] = molecular target: T2, Histone deacetylase 8 (Homo sapiens, UniProt Q9BY41); assay: Inhibition of recombinant human N-terminal His6-SUMO-tagged C-terminal SII-tagged HDAC8 expressed in Escherichia coli (BL21) DE3 pLysS cells using BocLys(trifluoroacetyl)-AMC as substrate incubated for 30 mins by fluorescence assay; outline: as §1
T2 sequence (Q9BY41 whole entry): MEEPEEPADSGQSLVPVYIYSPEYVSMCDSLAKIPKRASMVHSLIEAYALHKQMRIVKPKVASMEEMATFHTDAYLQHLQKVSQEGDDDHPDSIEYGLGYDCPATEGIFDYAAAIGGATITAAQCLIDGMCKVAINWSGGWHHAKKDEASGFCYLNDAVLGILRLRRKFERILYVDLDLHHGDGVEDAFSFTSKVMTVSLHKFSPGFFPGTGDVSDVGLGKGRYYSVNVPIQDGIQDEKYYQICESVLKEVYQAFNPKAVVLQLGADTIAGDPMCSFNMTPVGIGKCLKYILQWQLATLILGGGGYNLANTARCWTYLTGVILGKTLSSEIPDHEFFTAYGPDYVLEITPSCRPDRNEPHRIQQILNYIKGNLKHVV

[3] = molecular target: T1, Histone deacetylase 4; assay: Inhibition of recombinant human N-terminal His6-SUMO-tagged C-terminal SII-tagged HDAC4 expressed in Escherichia coli (BL21) DE3 pLysS cells assessed as residual activity at 50 uM using BocLys(trifluoroacetyl)-AMC as substrate incubated for 30 mins by fluorescence assay relative to control; outline: as §1
[4] = molecular target: T3, Histone deacetylase 8 (Homo sapiens) (UniProt Q9BY41); assay: Inhibition of recombinant human N-terminal His6-SUMO-tagged C-terminal SII-tagged HDAC8 expressed in Escherichia coli (BL21) DE3 pLysS cells assessed as residual activity at 50 uM using BocLys(trifluoroacetyl)-AMC as substrate incubated for 30 mins by fluorescence assay relative to control; outline: as §1
T3 sequence (whole entry): T2 sequence (Q9BY41 whole entry)

[5] = Cytotoxicity against HUVEC cells assessed as reduction in cell viability after 96 hrs by MTT assay; settings: human
[6] = molecular target: Vascular endothelial growth factor receptor 2 (Homo sapiens, UniProt P35968); assay: Inhibition of human VEGFR2 in HUVEC cells assessed as reduction in VEGFR2 phosphorylation at 10 uM incubated for 30 mins by anti-phospho VEGF Tyr 1175 antibody based assay relative to control; format: cell-based
Outline: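 HUVECs were seeded at 4000–5000 per well in DMEM with 10% FCS for 12 h, then held 24 h in serum. Compound (10 µM) was added with serum for 30 min at 37 °C. Cells were fixed in 4% formaldehyde and probed with anti-phospho-VEGFR Tyr1175 (1:1000), then an HRP secondary (1:5000). TMB signal was stopped with 2N H2SO4 and read at 450 nm. Percent inhibition is normalized to control.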

[7] = test system: HT-29; assay: Antiproliferative activity against human HT-29 cells assessed as reduction in cell viability after 48 hrs by MTT assay; format: functional, cell-based; settings: HT-29, 48 h
Outline: (§2)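 MCF-7, K562, A549 and HT-29 lines were seeded in 96-well plates and kept overnight at 37 °C, 5% CO2, 95% humidity. They were then exposed to six concentrations (100 to 2.5) for 48 h. After PBS washes, MTT was added for 4 h at 37 °C and formazan was dissolved in DMSO. Absorbance was read at 570 nm. Survival is mean OD of treated wells over the negative control, and IC50 was derived from that.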

[8] = test system: K562; assay: Antiproliferative activity against human K562 cells assessed as reduction in cell viability after 48 hrs by MTT assay; format: functional, cell-based; settings: K562, 48 h; outline: as §2

T1 sequence (P56524 whole entry): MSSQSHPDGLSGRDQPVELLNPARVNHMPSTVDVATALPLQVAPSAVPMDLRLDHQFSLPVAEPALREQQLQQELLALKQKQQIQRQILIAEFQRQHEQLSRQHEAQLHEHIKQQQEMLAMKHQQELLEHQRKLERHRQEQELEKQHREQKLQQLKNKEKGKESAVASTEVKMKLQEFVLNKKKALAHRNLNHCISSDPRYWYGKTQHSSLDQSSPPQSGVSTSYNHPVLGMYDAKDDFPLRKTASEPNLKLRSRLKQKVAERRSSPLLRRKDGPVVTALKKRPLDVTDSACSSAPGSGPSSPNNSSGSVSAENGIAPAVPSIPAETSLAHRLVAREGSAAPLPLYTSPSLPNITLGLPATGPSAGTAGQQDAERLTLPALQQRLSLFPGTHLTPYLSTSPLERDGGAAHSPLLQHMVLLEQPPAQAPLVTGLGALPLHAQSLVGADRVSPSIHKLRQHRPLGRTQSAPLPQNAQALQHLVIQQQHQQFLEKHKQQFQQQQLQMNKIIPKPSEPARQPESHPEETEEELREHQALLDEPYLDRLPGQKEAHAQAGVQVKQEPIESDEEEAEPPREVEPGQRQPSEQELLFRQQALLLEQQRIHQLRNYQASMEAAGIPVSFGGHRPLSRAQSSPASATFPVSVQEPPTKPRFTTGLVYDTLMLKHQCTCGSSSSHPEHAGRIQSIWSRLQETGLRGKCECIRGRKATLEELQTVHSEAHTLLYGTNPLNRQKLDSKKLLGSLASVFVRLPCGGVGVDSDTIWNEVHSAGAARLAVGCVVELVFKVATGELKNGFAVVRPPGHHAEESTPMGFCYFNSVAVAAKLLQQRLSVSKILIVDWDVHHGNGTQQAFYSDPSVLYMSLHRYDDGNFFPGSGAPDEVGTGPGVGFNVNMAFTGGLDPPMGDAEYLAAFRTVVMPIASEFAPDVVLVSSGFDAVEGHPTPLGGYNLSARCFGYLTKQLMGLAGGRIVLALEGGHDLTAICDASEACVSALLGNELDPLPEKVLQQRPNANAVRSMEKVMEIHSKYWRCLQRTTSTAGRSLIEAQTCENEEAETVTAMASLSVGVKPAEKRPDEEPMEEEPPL
Vascular endothelial growth factor receptor 2, sequence (P35968 whole entry): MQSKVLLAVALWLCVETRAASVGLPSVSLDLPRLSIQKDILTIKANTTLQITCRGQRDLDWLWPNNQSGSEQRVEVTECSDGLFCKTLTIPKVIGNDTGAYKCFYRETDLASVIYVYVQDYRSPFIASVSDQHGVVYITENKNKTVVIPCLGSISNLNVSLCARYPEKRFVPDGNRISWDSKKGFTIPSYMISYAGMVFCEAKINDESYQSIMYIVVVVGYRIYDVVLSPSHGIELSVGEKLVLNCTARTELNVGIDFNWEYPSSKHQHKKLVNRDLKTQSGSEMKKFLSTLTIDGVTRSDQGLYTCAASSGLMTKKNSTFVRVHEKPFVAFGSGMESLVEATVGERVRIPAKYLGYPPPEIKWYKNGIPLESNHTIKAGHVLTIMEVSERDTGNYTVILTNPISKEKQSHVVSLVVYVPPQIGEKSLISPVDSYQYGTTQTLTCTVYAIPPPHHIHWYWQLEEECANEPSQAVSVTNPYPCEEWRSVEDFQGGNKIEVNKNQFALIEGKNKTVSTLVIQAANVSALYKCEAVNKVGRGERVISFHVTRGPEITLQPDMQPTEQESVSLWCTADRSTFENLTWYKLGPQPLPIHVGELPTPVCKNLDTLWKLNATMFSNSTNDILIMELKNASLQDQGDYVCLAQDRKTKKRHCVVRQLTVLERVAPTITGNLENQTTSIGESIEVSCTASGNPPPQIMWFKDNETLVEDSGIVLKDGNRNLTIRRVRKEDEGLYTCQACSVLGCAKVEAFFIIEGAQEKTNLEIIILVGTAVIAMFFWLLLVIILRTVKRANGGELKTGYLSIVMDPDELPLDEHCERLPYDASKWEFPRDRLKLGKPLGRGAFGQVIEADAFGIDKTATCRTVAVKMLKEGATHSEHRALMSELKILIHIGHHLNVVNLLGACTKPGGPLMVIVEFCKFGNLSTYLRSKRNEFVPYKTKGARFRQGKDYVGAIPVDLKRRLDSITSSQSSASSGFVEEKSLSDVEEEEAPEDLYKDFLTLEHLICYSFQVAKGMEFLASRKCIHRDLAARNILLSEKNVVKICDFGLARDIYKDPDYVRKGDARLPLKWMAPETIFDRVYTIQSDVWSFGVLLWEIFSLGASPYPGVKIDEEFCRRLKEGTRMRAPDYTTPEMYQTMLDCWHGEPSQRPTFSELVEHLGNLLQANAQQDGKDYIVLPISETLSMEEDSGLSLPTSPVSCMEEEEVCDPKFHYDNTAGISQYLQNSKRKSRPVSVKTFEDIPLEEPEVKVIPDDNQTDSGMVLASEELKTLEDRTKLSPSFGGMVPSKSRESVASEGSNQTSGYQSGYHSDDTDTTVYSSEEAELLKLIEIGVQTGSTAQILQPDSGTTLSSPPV

Row | pIC50 [1] | pIC50 [2] | Activity [3] [%] | Activity [4] [%] | inhibition [6] [%] | pIC50 [7] | pIC50 [8] | SMILES | IC50 at 96 h [5] [nM]
1 | 5.66 | 4.47 | 17 | 33 |  |  |  | O=C1NC(=O)/C(=C\c2ccc(OCC(=O)N3N=C(c4ccccc4)CC3c3ccc(F)cc3F)cc2)S1 (centres undefined) | 
2 | 4.82 | < 4.30 | 22 | 100 |  |  |  | O=C1NC(=O)/C(=C\c2ccc(OCC(=O)N3N=C(c4ccc(F)cc4F)CC3c3ccco3)cc2)S1 (centres undefined) | 
3 | 5.92 | 4.51 | 4.6 | 36 |  |  |  | Cc1ccc(C2CC(c3ccccc3)=NN2C(=O)COc2ccc(/C=C3/SC(=O)NC3=O)cc2)cc1 (centres undefined) | 
4 | 5.38 | < 4.30 | 10 | 58 |  |  |  | O=C1NC(=O)/C(=C\c2ccc(OCC(=O)N3N=C(c4ccc(F)cc4)CC3c3ccccc3)cc2)S1 (centres undefined) | > 10000
5 | 5.96 | < 4.30 | 3.3 | 28 |  |  |  | O=C1NC(=O)/C(=C\c2ccc(OCC(=O)N3N=C(c4ccc(F)cc4)CC3c3ccccc3Cl)cc2)S1 (centres undefined) | 
6 | 5.80 | < 4.30 | 10 | 63 |  |  |  | O=C1NC(=O)/C(=C\c2ccc(OCC(=O)N3N=C(c4ccc(F)cc4)CC3c3ccc(F)cc3F)cc2)S1 (centres undefined) | 
7 | 5.89 | < 4.30 | 9.2 | 81 | 48.7 |  |  | O=C1NC(=O)/C(=C\c2ccc(OCC(=O)N3N=C(c4ccc(F)cc4)CC3c3ccc(C(F)(F)F)cc3)cc2)S1 (centres undefined) | 6000
8 | 5.82 | < 4.30 | 10 | 69 |  |  |  | O=C1NC(=O)/C(=C\c2ccc(OCC(=O)N3N=C(c4ccc(F)cc4F)CC3c3ccc(F)cc3)cc2)S1 (centres undefined) | 
9 | 5.85 | < 4.30 | 3.3 | 61 |  |  |  | O=C1NC(=O)/C(=C\c2ccc(OCC(=O)N3N=C(c4ccc(F)cc4)CC3c3ccc(F)cc3)cc2)S1 (centres undefined) | > 10000
10 | 6.00 | 4.80 | 12 | 8.2 |  |  |  | O=C1NC(=O)/C(=C\c2ccc(OCC(=O)N3N=C(c4ccccc4)CC3c3ccc(C(F)(F)F)cc3)cc2)S1 (centres undefined) | > 10000
11 | 5.77 | 4.59 | 2.5 | 26 |  |  |  | O=C1NC(=O)/C(=C\c2ccc(OCC(=O)N3N=C(c4ccccc4)CC3c3ccc(F)cc3)cc2)S1 (centres undefined) | 
12 | 5.92 | 4.46 | 7 | 21 |  |  |  | O=C1NC(=O)/C(=C\c2ccc(OCC(=O)N3N=C(c4ccccc4)CC3c3ccc(Br)cc3)cc2)S1 (centres undefined) | 
13 |  |  |  |  |  | 6.55 | 6.54 | CC(=O)O[C@H]1C(=O)[C@@]2(C)[C@H]([C@H](OC(=O)c3ccccc3)[C@]3(O)C[C@H](OC(=O)[C@H](O)[C@@H](NC(=O)c4ccccc4)c4ccccc4)C(C)=C1C3(C)C)[C@]1(OC(C)=O)CO[C@@H]1C[C@@H]2O [PACLITAXEL] | 
14 | 5.80 | 4.70 | 11 | 39 |  |  |  | O=C1NC(=O)/C(=C\c2ccc(OCC(=O)N3N=C(c4ccccc4)CC3c3ccccc3)cc2)S1 (centres undefined) | 
15 | 5.82 | < 4.30 | 9.4 | 69 |  |  |  | Cc1ccc(C2CC(c3ccc(F)cc3F)=NN2C(=O)COc2ccc(/C=C3/SC(=O)NC3=O)cc2)cc1 (centres undefined) | > 10000
16 | 5.92 | 4.54 | 14 | 27 | 49 |  |  | O=C1NC(=O)/C(=C\c2ccc(OCC(=O)N3N=C(c4ccccc4)CC3c3ccccc3Cl)cc2)S1 (centres undefined) | 2000
17 | 5.74 | < 4.30 | 10 | 81 |  |  |  | Cc1ccc(C2CC(c3ccc(F)cc3)=NN2C(=O)COc2ccc(/C=C3/SC(=O)NC3=O)cc2)cc1 (centres undefined) | 
